Source: ChEMBL document CHEMBL1275272, “Synthesis, characterization and antimicrobial activity of some disubstituted 1,3,4-oxadiazoles carrying 2-(aryloxymethyl)phenyl moiety” (2010)
In brackets after ≈: the same amount, converted by molar mass.

What was measured:
Type in all cases: functional
Pseudomonas aeruginosa = assay: Antibacterial activity against Pseudomonas aeruginosa after 16 to 18 hrs by serial dilution method; conditions: for MIC: Pseudomonas aeruginosa
Summary of the method: (§1)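 The test compound was dissolved in DMF and serially diluted. A standard drop of the prepared microbial culture was added to each dilution, and tubes were incubated at 37 °C for 16–18 h. MIC was taken as the highest dilution that stayed clear with no visible turbidity.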

Escherichia coli = assay: Antibacterial activity against Escherichia coli after 16 to 18 hrs by serial dilution method; conditions: for MIC: Escherichia coli; summary of the method: as §1
[1] = test system: Trichophyton mentagrophytes; assay: Antifungal activity against Trichophyton mentagrophytes after 16 to 18 hrs by serial dilution method; conditions: for MIC: Trichophyton mentagrophytes
Staphylococcus aureus = assay: Antibacterial activity against Staphylococcus aureus after 16 to 18 hrs by serial dilution method; conditions: for MIC: Staphylococcus aureus; summary of the method: as §1
Klebsiella pneumoniae = assay: Antibacterial activity against Klebsiella pneumoniae after 16 to 18 hrs by serial dilution method; conditions: for MIC: Klebsiella pneumoniae
Aspergillus fumigatus = assay: Antifungal activity against Aspergillus fumigatus after 16 to 18 hrs by serial dilution method; conditions: for MIC: Aspergillus fumigatus
Talaromyces marneffei = assay: Antifungal activity against Penicillium marneffei after 16 to 18 hrs by serial dilution method; conditions: for MIC: Talaromyces marneffei; summary of the method: as §1
Aspergillus flavus = assay: Antifungal activity against Aspergillus flavus after 16 to 18 hrs by serial dilution method; conditions: for MIC: Aspergillus flavus; summary of the method: as §1

Structure (SMILES) | inhibition zone (IZ) (Pseudomonas aeruginosa) [mm] | MIC (Pseudomonas aeruginosa) [µg/mL] | inhibition zone (IZ) (Escherichia coli) [mm] | MIC (Escherichia coli) [µg/mL] | inhibition zone (IZ) [1] [mm] | MIC [1] [µg/mL] | inhibition zone (IZ) (Staphylococcus aureus) [mm] | MIC (Staphylococcus aureus) [µg/mL] | inhibition zone (IZ) (Klebsiella pneumoniae) [mm] | MIC (Klebsiella pneumoniae) [µg/mL] | inhibition zone (IZ) (Aspergillus fumigatus) [mm] | MIC (Aspergillus fumigatus) [µg/mL] | inhibition zone (IZ) (Talaromyces marneffei) [mm] | MIC (Talaromyces marneffei) [µg/mL] | inhibition zone (IZ) (Aspergillus flavus) [mm] | MIC (Aspergillus flavus) [µg/mL]
Cc1ccccc1OCc1ccccc1-c1nnc(-c2ccc(Cl)cc2)o1 | <10 | 25 (≈ 66.3 µM) | <10 | 25 (≈ 66.3 µM) | <10 | 25 (≈ 66.3 µM) | <10 | 25 (≈ 66.3 µM) | <10 | 25 (≈ 66.3 µM) | <10 | 25 (≈ 66.3 µM) | <10 | 25 (≈ 66.3 µM) | <10 | 25 (≈ 66.3 µM)
Cc1cccc(OCc2ccccc2-c2nnc(-c3ccc(Cl)cc3)o2)c1 | <10 | 25 (≈ 66.3 µM) | <10 | 25 (≈ 66.3 µM) | <10 | 25 (≈ 66.3 µM) | <10 | 25 (≈ 66.3 µM) | <10 | 25 (≈ 66.3 µM) | <10 | 25 (≈ 66.3 µM) | <10 | 25 (≈ 66.3 µM) | <10 | 25 (≈ 66.3 µM)
Cc1ccc(OCc2ccccc2-c2nnc(-c3ccc(Cl)cc3)o2)cc1 | <10 | 25 (≈ 66.3 µM) | <10 | 25 (≈ 66.3 µM) | <10 | 25 (≈ 66.3 µM) | <10 | 25 (≈ 66.3 µM) | <10 | 25 (≈ 66.3 µM) | <10 | 25 (≈ 66.3 µM) | <10 | 25 (≈ 66.3 µM) | <10 | 25 (≈ 66.3 µM)
Clc1ccc(OCc2ccccc2-c2nnc(-c3ccc(Cl)cc3)o2)cc1 | <10 | 25 (≈ 62.9 µM) | <10 | 25 (≈ 62.9 µM) | <10 | 25 (≈ 62.9 µM) | <10 | 25 (≈ 62.9 µM) | <10 | 25 (≈ 62.9 µM) | <10 | 25 (≈ 62.9 µM) | <10 | 25 (≈ 62.9 µM) | <10 | 25 (≈ 62.9 µM)
Cc1ccccc1OCc1ccccc1-c1nnc(-c2cccc3ncccc23)o1 | <10 | 25 (≈ 63.5 µM) | <10 | 25 (≈ 63.5 µM) | <10 | 25 (≈ 63.5 µM) | <10 | 25 (≈ 63.5 µM) | <10 | 25 (≈ 63.5 µM) | <10 | 25 (≈ 63.5 µM) | <10 | 25 (≈ 63.5 µM) | <10 | 25 (≈ 63.5 µM)
Cc1cccc(OCc2ccccc2-c2nnc(-c3cccc4ncccc34)o2)c1 | <10 | 25 (≈ 63.5 µM) | <10 | 25 (≈ 63.5 µM) | <10 | 25 (≈ 63.5 µM) | <10 | 25 (≈ 63.5 µM) | <10 | 25 (≈ 63.5 µM) | <10 | 25 (≈ 63.5 µM) | <10 | 25 (≈ 63.5 µM) | <10 | 25 (≈ 63.5 µM)
Cc1ccc(OCc2ccccc2-c2nnc(-c3cccc4ncccc34)o2)cc1 | <10 | 25 (≈ 63.5 µM) | <10 | 25 (≈ 63.5 µM) | <10 | 25 (≈ 63.5 µM) | <10 | 25 (≈ 63.5 µM) | <10 | 25 (≈ 63.5 µM) | <10 | 25 (≈ 63.5 µM) | <10 | 25 (≈ 63.5 µM) | <10 | 25 (≈ 63.5 µM)
Clc1ccc(OCc2ccccc2-c2nnc(-c3cccc4ncccc34)o2)cc1 | <10 | 25 (≈ 60.4 µM) | <10 | 25 (≈ 60.4 µM) | <10 | 25 (≈ 60.4 µM) | <10 | 25 (≈ 60.4 µM) | <10 | 25 (≈ 60.4 µM) | <10 | 25 (≈ 60.4 µM) | <10 | 25 (≈ 60.4 µM) | <10 | 25 (≈ 60.4 µM)
Cc1ccccc1OCc1ccccc1-c1nnc(-c2cccc(Br)c2)o1 | <10 | 25 (≈ 59.3 µM) | <10 | 25 (≈ 59.3 µM) | <10 | 25 (≈ 59.3 µM) | <10 | 25 (≈ 59.3 µM) | <10 | 25 (≈ 59.3 µM) | <10 | 25 (≈ 59.3 µM) | <10 | 25 (≈ 59.3 µM) | <10 | 25 (≈ 59.3 µM)
Cc1cccc(OCc2ccccc2-c2nnc(-c3cccc(Br)c3)o2)c1 | <10 | 25 (≈ 59.3 µM) | <10 | 25 (≈ 59.3 µM) | <10 | 25 (≈ 59.3 µM) | <10 | 25 (≈ 59.3 µM) | <10 | 25 (≈ 59.3 µM) | <10 | 25 (≈ 59.3 µM) | <10 | 25 (≈ 59.3 µM) | <10 | 25 (≈ 59.3 µM)
Cc1ccc(OCc2ccccc2-c2nnc(-c3cccc(Br)c3)o2)cc1 | <10 | 25 (≈ 59.3 µM) | <10 | 25 (≈ 59.3 µM) | <10 | 25 (≈ 59.3 µM) | <10 | 25 (≈ 59.3 µM) | <10 | 25 (≈ 59.3 µM) | <10 | 25 (≈ 59.3 µM) | <10 | 25 (≈ 59.3 µM) | <10 | 25 (≈ 59.3 µM)
Clc1ccc(OCc2ccccc2-c2nnc(-c3cccc(Br)c3)o2)cc1 | <10 | 25 (≈ 56.6 µM) | <10 | 25 (≈ 56.6 µM) | <10 | 25 (≈ 56.6 µM) | <10 | 25 (≈ 56.6 µM) | <10 | 25 (≈ 56.6 µM) | <10 | 25 (≈ 56.6 µM) | <10 | 25 (≈ 56.6 µM) | <10 | 25 (≈ 56.6 µM)
Cc1cccc(OCc2ccccc2-c2nn(CN3CCOCC3)c(=S)o2)c1 | 11 | 12.5 (≈ 31.4 µM) | 11 | 12.5 (≈ 31.4 µM) | 11 | 12.5 (≈ 31.4 µM) | 11 | 12.5 (≈ 31.4 µM) | 11 | 12.5 (≈ 31.4 µM) | 11 | 12.5 (≈ 31.4 µM) | 11 | 12.5 (≈ 31.4 µM) | 11 | 12.5 (≈ 31.4 µM)
Cc1ccccc1OCc1ccccc1-c1nn(CN2CCOCC2)c(=S)o1 | 11 | 12.5 (≈ 31.4 µM) | 11 | 12.5 (≈ 31.4 µM) | 11 | 12.5 (≈ 31.4 µM) | 11 | 12.5 (≈ 31.4 µM) | 11 | 12.5 (≈ 31.4 µM) | 11 | 12.5 (≈ 31.4 µM) | 11 | 12.5 (≈ 31.4 µM) | 11 | 12.5 (≈ 31.4 µM)
Cc1ccccc1OCc1ccccc1-c1nn(CNc2cccc(C(F)(F)F)c2)c(=S)o1 | 16 | 6.25 (≈ 13.3 µM) | 16 | 6.25 (≈ 13.3 µM) | 16 | 6.25 (≈ 13.3 µM) | 16 | 6.25 (≈ 13.3 µM) | 16 | 6.25 (≈ 13.3 µM) | 16 | 6.25 (≈ 13.3 µM) | 16 | 6.25 (≈ 13.3 µM) | 16 | 6.25 (≈ 13.3 µM)
Cc1ccc(OCc2ccccc2-c2nn(CN3CCOCC3)c(=S)o2)cc1 | 11 | 12.5 (≈ 31.4 µM) | 11 | 12.5 (≈ 31.4 µM) | 11 | 12.5 (≈ 31.4 µM) | 11 | 12.5 (≈ 31.4 µM) | 11 | 12.5 (≈ 31.4 µM) | 11 | 12.5 (≈ 31.4 µM) | 11 | 12.5 (≈ 31.4 µM) | 11 | 12.5 (≈ 31.4 µM)
S=c1oc(-c2ccccc2COc2ccc(Cl)cc2)nn1CN1CCOCC1 | 11 | 12.5 (≈ 29.9 µM) | 11 | 12.5 (≈ 29.9 µM) | 11 | 12.5 (≈ 29.9 µM) | 11 | 12.5 (≈ 29.9 µM) | 11 | 12.5 (≈ 29.9 µM) | 11 | 12.5 (≈ 29.9 µM) | 11 | 12.5 (≈ 29.9 µM) | 11 | 12.5 (≈ 29.9 µM)
